{"source": "PubChem BioAssay AID504676", "about": "(Southern Research Specialized Biocontainment Screening …, 2011)", "system": "E. coli EV36 K1 capsule, T7 phage lysis, OD600", "assay": "T7 phage lysis sensitisation by capsule loss, dose response, selectivity assay for bacterial capsule biogenesis inhibitor project, EV36 K1:K-12 hybrid, OD600, set 3 (AID 504676)", "outline": "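System: E. coli EV36 K1/K-12 hybrid bacteria / Repeats: four replicate wells / Schedule: 1.5 h pre-phage compound exposure, 3 h post-infection, 37 °C shaking / Evaluation: lysis by OD600 decrease after T7 infection / Technique: OD600 absorbance / Medium: LB growth medium / Doses: dose series from 0.39 to 100 µM final, 1% DMSO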"}
{"molecule": "COc1ccc2nc(NC(=O)c3cccs3)sc2c1", "values": [{"measurement": "IC50", "value": 5.9, "unit": "µM"}]}
{"molecule": "COc1ccc2nc(NC(=O)c3ccco3)sc2c1", "values": [{"measurement": "IC50", "value": 22.9, "unit": "µM"}]}
